The term IC50 denotes the concentration that inhibits the measured activity by half.

Experimental findings from ChEMBL document CHEMBL4130581, “Securamine Derivatives from the Arctic Bryozoan Securiflustra securifrons” (J Nat Prod, 2017) are described below.

Data set [1] has as its system A2058. Kind of data set: Cytotoxicity in human A2058 cells assessed as reduction in cell survival incubated for 72 hrs by MTS assay. The data set is classed as functional, cell-based. As to conditions: A2058, 72 h. Put shortly: (§1)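 A2058 human melanoma cells grown in D-MEM with 10% FBS and L-alanyl-L-glutamine at 37 °C, 5% CO2. Seeded at 2000 cells/well and allowed to adhere 24 h. Exposed to a range of concentrations for 4, 24, 48 or 72 h. MTS added for 1 h, then absorbance read at 485 nm. Survival normalised to 1% DMSO (negative) and 0.5% Triton X-100 (positive) controls. Triplicate wells, three independent experiments.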
A general note: Formazan colour is commonly taken as a measure of viable cells.

Data set [2] relates to HT-29. Description: Cytotoxicity in human HT-29 cells assessed as reduction in cell survival incubated for 72 hrs by MTS assay. Type of data set: functional, cell-based. The note with it: HT-29, 72 h. An outline of the steps: (§2)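 HT-29 colon adenocarcinoma cells kept in RPMI with 10% FBS and L-alanyl-L-glutamine at 37 °C, 5% CO2. Seeded at 2000 cells/well and left 24 h before 72 h exposure to various concentrations. MTS reagent for 1 h, then absorbance at 485 nm. Survival scaled between 1% DMSO and 0.5% Triton X-100 controls. IC50 from eight concentration points. Means ± SD of three independent determinations.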

Data set [3] concerns MCF7. Kind of data set: Cytotoxicity in human MCF7 cells assessed as reduction in cell survival incubated for 72 hrs by MTS assay. As to conditions: MCF7, 72 h. The data set is classed as functional, cell-based. An outline of the steps:
(§3)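 MCF-7 breast adenocarcinoma cells in E-MEM with 10% FBS, L-alanyl-L-glutamine, nonessential amino acids, sodium pyruvate and sodium bicarbonate at 37 °C, 5% CO2. Plated at 2000 cells/well and left 24 h, then treated 72 h across a concentration range. MTS for 1 h, read at 485 nm. Survival relative to 1% DMSO and 0.5% Triton X-100 controls. IC50 by regression on eight concentrations. Three independent experiments, mean ± SD.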

Data set [4] relates to MRC5. Kind of data set: Cytotoxicity in human MRC5 cells assessed as reduction in cell survival incubated for 72 hrs by MTS assay. The data set is classed as cell-based. The note with it: MRC5, 72 h. An outline of the steps: (§4)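 Nonmalignant MRC-5 lung fibroblasts in supplemented E-MEM (10% FBS, glutamine, NEAA, pyruvate, bicarbonate) at 37 °C, 5% CO2. Seeded at 4000 cells/well and allowed 24 h to adhere. Exposed to ranging concentrations for 24 or 72 h. MTS added for 1 h, absorbance at 485 nm. Survival normalised to 1% DMSO and 0.5% Triton X-100 controls. Triplicates, three independent experiments.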

In data set [5] the test system is A2058. Description: Cytotoxicity in human A2058 cells assessed as reduction in cell survival by MTS assay. The note with it: TDE = time-dependent effect. The data set is classed as functional, cell-based. Put shortly:
as §1

Data set [6] has as its system HT-29. Kind of data set: Cytotoxicity in human HT-29 cells assessed as reduction in cell survival by MTS assay. Type of data set: functional, cell-based. As to conditions: TDE = time-dependent effect. Put shortly: as §2
Data set [7] concerns MCF7. Kind of data set: Cytotoxicity in human MCF7 cells assessed as reduction in cell survival by MTS assay. Type of data set: functional, cell-based. As to conditions: TDE = time-dependent effect. Put shortly: as §3
Data set [8] concerns MRC5. Kind of data set: Cytotoxicity in human MRC5 cells assessed as reduction in cell survival by MTS assay. Type of data set: cell-based. As to conditions: TDE = time-dependent effect. An outline of the steps:
as §4

The test system of data set [9] is A2058. Kind of data set: Cytotoxicity in human A2058 cells assessed as reduction in cell survival at 0.313 to 10 uM incubated for 4 hrs by MTS assay. The data set is classed as functional, cell-based. Put shortly:
as §1

The test system of data set [10] is A2058. Description: Cytotoxicity in human A2058 cells assessed as reduction in cell survival incubated for 24 hrs by MTS assay. The note with it: A2058, 24 h. The data set is classed as functional, cell-based. Put shortly:
as §1

Data set [11] relates to A2058. Description: Cytotoxicity in human A2058 cells assessed as reduction in cell survival incubated for 48 hrs by MTS assay. The note with it: A2058, 48 h. The data set is classed as functional, cell-based. Put shortly:
as §1

Data set [12] concerns MRC5. Kind of data set: Cytotoxicity in human MRC5 cells assessed as reduction in cell survival incubated for 24 hrs by MTS assay. Type of data set: cell-based. The note with it: MRC5, 24 h. Put shortly: as §4

Calls of active or inactive are those of the source. No cut-off for these calls is given here.

For `CC1(C)[C@@H](Cl)C[C@]23[C@@H]4CC(=O)N2C=CC2=NC(=O)N[C@@]21N3c1cc(Br)cc(Br)c14`, the IC50 with A2058 [1] was found to be 6.7 µM; in the data set with HT-29 [2] it was 10 µM; in the data set with MCF7 [3] it was 8.5 µM; in the data set on MRC5 [4], 9.6 µM.
`CO[C@H]1[C@H](O)C2=NC(=O)N[C@@]23N2c4cc(Br)c(Br)c(Br)c4[C@H]4CC(=O)N1[C@]42C[C@H](Cl)C3(C)C`: the IC50 in the data set on A2058 [1], in the data set on HT-29 [2], in the data set with MCF7 [3] and in the data set with MRC5 [4] was above 50 µM throughout.
Take `CC1(C)[C@@H](Cl)C[C@]23[C@@H]4CC(=O)N2C=CC2=NC(=O)N[C@@]21N3c1cc(Br)c(Br)c(Br)c14`: the 50% inhibitory concentration (IC50) is 1.4 µM with A2058 [1]; 1.9 µM with HT-29 [2]; 2.1 µM in the data set on MCF7 [3]; 2.7 µM with MRC5 [4]; 2.8 µM in the data set with A2058 [10]; 1.8 µM with A2058 [11]. In the data set on MRC5 [12], the IC50 was above 10 µM. Moreover, the Activity result in the data set with A2058 [5], with HT-29 [6], with MCF7 [7] and with MRC5 [8] was “Tde” throughout. In the data set on A2058 [9], the outcome was inactive.
Regarding `CC1(C)[C@@H](Cl)C[C@]23[C@@H]4CC(=O)N2C=CC2=NC(=O)N[C@@]21N3c1cc(Br)c(Br)cc14`, the IC50 with A2058 [1] stood at 2.7 µM; in the data set on HT-29 [2], 2.5 µM; with MCF7 [3], 2.4 µM; in the data set on MRC5 [4], 5.3 µM.
As to `CC1(C)[C@@H](Cl)C[C@]23[C@@H]4CC(=O)N2C=CC2=NC(=O)N[C@@]21N3c1cc(Br)ccc14`, the IC50 in the data set on A2058 [1] turned out to be 20 µM; in the data set with HT-29 [2], 21 µM; in the data set with MCF7 [3], 23 µM; with MRC5 [4], 30 µM.
